{"data": "Experimental data pooled from the literature", "mode": "inhibitor", "HDAC6": "Protein deacetylase HDAC6 (HDAC6, Homo sapiens, UniProt Q9UBN7)", "CDK7 with cyclin H": "Cyclin-dependent kinase 7, with cyclin H (CDK7, Homo sapiens, UniProt P50613)", "ACSL4": "Long-chain-fatty-acid--CoA ligase 4 (ACSL4, Homo sapiens, UniProt O60488)", "SLCO2B1": "Solute carrier organic anion transporter family member 2B1 (SLCO2B1, Homo sapiens, UniProt O94956)", "note": "Compare with care: the assays were run in different laboratories."}
{"Structure (SMILES)": "O=C(CNc1cccc2c1C(=O)N(C1CCC(=O)NC1=O)C2=O)NCCCCCCN1CCc2c(c3ccccc3n2Cc2ccc(C(=O)NO)cc2)C1 (stereo not shown)", "target": "HDAC6", "observed": "enzyme activity", "method": "fluorescence", "IC50 [µM]": 0.04}
{"Structure (SMILES)": "CNS(=O)(=O)c1ccc(Nc2ncc(C(F)(F)F)c([C@H]3CC[C@@](C)(O)CC3)n2)c(C)c1", "target": "CDK7 with cyclin H", "observed": "enzyme activity", "method": "radiometric", "IC50 [µM]": 7.26}
{"Structure (SMILES)": "COc1ccc(N(Cc2csc(-c3ccc(Br)cc3)n2)C(=O)CCCCCC(=O)NO)cc1", "target": "HDAC6", "observed": "enzyme activity", "IC50 [µM]": 0.0032}
{"Structure (SMILES)": "O=C(NO)c1ccc(Cn2cnc3c(Nc4ccc(Br)cc4F)ncnc32)cc1", "target": "HDAC6", "observed": "enzyme activity", "method": "fluorescence", "IC50 [µM]": 0.00913}
{"Structure (SMILES)": "O=C1CCC(c2ccc(OCC(=O)OCCCCc3cn(CCCCCCN4CCc5c(c6ccccc6n5Cc5ccc(C(=O)NO)cc5)C4)nn3)cc2)C(=O)N1 (stereo not shown)", "target": "HDAC6", "observed": "enzyme activity", "method": "fluorescence", "IC50 [µM]": 0.049}
{"Structure (SMILES)": "CCc1ccc(C(=O)COc2ccc(CC3SC(=O)NC3=O)cc2)nc1 (stereo not shown)", "target": "ACSL4", "observed": "enzyme activity", "IC50 [µM]": 6}
{"Structure (SMILES)": "COC(=O)c1cc(OC)c2c(c1-c1c(C(=O)OC)cc(OC)c3c1OCO3)OCO2", "target": "Liver carboxylesterase 1 (CES1, Homo sapiens, UniProt P23141)", "observed": "enzyme activity", "IC50 [µM]": 11.4}
{"Structure (SMILES)": "O=C(NO)c1ccc(Cn2cnc3c(Nc4ccc(F)c(Cl)c4)ncnc32)cc1", "target": "HDAC6", "observed": "enzyme activity", "method": "fluorescence", "IC50 [µM]": 0.00617}
{"Structure (SMILES)": "COC(=O)/C=C/c1ccc(OCCN(C)c2ccccc2)cc1", "target": "ACSL4", "observed": "enzyme activity", "IC50 [µM]": 1.5}
{"Structure (SMILES)": "COc1ccc(N(Cc2csc(-c3ccc(C)cc3)n2)C(=O)CCCCCC(=O)NO)cc1", "target": "HDAC6", "observed": "enzyme activity", "IC50 [µM]": 0.0025}
{"Structure (SMILES)": "CN(CCCCCCNC(=O)CNc1cccc2c1C(=O)N(C1CCC(=O)NC1=O)C2=O)Cc1cn(Cc2ccc(C(=O)NO)cc2)c2ccccc12 (stereo not shown)", "target": "HDAC6", "observed": "enzyme activity", "method": "fluorescence", "IC50 [µM]": 0.026}
{"Structure (SMILES)": "CN(C)C(=O)c1cc2cnc(Nc3ccc(-c4ccc5c(=O)cc(N6CCOCC6)oc5c4)cc3)nc2n1C1CCCC1", "target": "CDK7 with cyclin H", "observed": "enzyme activity", "IC50 [µM]": "> 10"}
{"Structure (SMILES)": "CCc1oc2cc(F)ccc2c1C(=O)c1cc(Br)c(O)c(Br)c1", "target": "SLCO2B1", "observed": "transporter uptake", "method": "radiometric", "IC50 [µM]": 0.749}
{"Structure (SMILES)": "COC(=O)CCCc1ccc(OCCN(C)c2ccccc2)cc1", "target": "ACSL4", "observed": "enzyme activity", "IC50 [µM]": "> 50"}
{"Structure (SMILES)": "CNS(=O)(=O)c1ccc(Nc2ncc(C(F)(F)F)c(N3CCC[C@](C)(O)C3)n2)c(C)c1", "target": "CDK7 with cyclin H", "observed": "enzyme activity", "method": "radiometric", "IC50 [µM]": 1.61}
{"Structure (SMILES)": "COC(=O)/C=C/c1ccc(OCCN(C)C(=O)c2ccccc2)cc1", "target": "ACSL4", "observed": "enzyme activity", "IC50 [µM]": 0.38}
{"Structure (SMILES)": "CNS(=O)(=O)c1ccc(Nc2ncc3cc(Cl)c(=O)n(C4CCCC4)c3n2)c(C)c1", "target": "CDK7 with cyclin H", "observed": "enzyme activity", "method": "radiometric", "IC50 [µM]": 1.6}
{"Structure (SMILES)": "CCc1ccc(CCOc2ccc(CC3SC(=O)NC3=O)cc2)nc1 (stereo not shown)", "target": "ACSL4", "observed": "enzyme activity", "IC50 [µM]": 6.4}
{"Structure (SMILES)": "CCc1oc2ccccc2c1C(=O)c1cc(Br)c(O)c(Br)c1", "target": "SLCO2B1", "observed": "transporter uptake", "method": "radiometric", "IC50 [µM]": 0.209}
{"Structure (SMILES)": "COC(=O)CCc1ccc(OCCN(C)c2ccccc2)cc1", "target": "ACSL4", "observed": "enzyme activity", "IC50 [µM]": 8.5}
{"Structure (SMILES)": "CNS(=O)(=O)c1ccc(Nc2ncc(C(F)(F)F)c(N3CCC(C)(O)CC3)n2)c(C)c1", "target": "CDK7 with cyclin H", "observed": "enzyme activity", "method": "radiometric", "IC50 [µM]": 1.97}
{"Structure (SMILES)": "CN1C(=O)SC(Cc2ccc(OCCN(C)c3ccccn3)cc2)C1=O (stereo not shown)", "target": "ACSL4", "observed": "enzyme activity", "IC50 [µM]": 4.5}
{"Structure (SMILES)": "O=C(NO)c1ccc(CN2CCN(c3cccc4cc(S(=O)(=O)c5cccc(F)c5)cnc34)CC2)c(F)c1", "target": "HDAC6", "observed": "enzyme activity", "method": "fluorescence", "IC50 [µM]": 0.54}
{"Structure (SMILES)": "Cc1c(C)c2c(c(C)c1O)CCC(C)(COc1ccc(CC3SC(=O)NC3=O)cc1)O2 (stereo not shown)", "target": "ACSL4", "observed": "enzyme activity", "IC50 [µM]": 26.3}
{"Structure (SMILES)": "N=C(N)NCCCC(=O)O", "target": "Alkaline phosphatase, tissue-nonspecific isozyme (Rattus norvegicus, UniProt P08289)", "observed": "enzyme activity in cells", "method": "absorbance", "IC50 [µM]": 15200}
